# Results from ChEMBL document CHEMBL2439982, “Synthesis and study of antiproliferative, antitopoisomerase II, DNA-intercalating and DNA-damaging activities of arylnaphthalimides” (Bioorg Med Chem, 2013).
# Activity calls are given as the source filed them. The calls are words filed in the database; no cut-off is given here.
# How the values were obtained:
# Saccharomyces cerevisiae [1] = assay: Induction of DNA repair in Saccharomyces cerevisiae W3749-14C harboring Rad52-YFP assessed as increase in Rad52 foci formation at 100 uM after 3 hrs; format: functional, organism-based
# Outline: (§1)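 RAD52-YFP yeast (W3749-14C) growing asynchronously treated 3 h at 25 °C with 100 µM compound in 1% DMSO; DMSO and phleomycin 25 µg/mL as controls. Cells micrographed. Mononucleated budded cells with bud over two-thirds mother size scored as G2-arrested. Foci per cell = total YFP foci / total cells.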
# Saccharomyces cerevisiae [2] = assay: Cell cycle arrest in Saccharomyces cerevisiae W3749-14C harboring RAD52-YFP assessed as accumulation at G2 Phase at 100 uM after 3 hrs; format: functional, organism-based; outline: as §1
# Saccharomyces cerevisiae [3] = assay: Growth inhibition of Saccharomyces cerevisiae FM588 expressing wild type rad52 gene at 1 to 100 uM after 24 hrs by spectrophotometry; format: functional, organism-based
# [4] = molecular target: DNA topoisomerase 2-alpha (Homo sapiens) (UniProt P11388); assay: Inhibition of human DNA topoisomerase 2alpha-mediated DNA cleavage assessed as decrease in relaxation of supercoiled pRYG plasmid at 30 uM after 30 mins by agarose gel electrophoresis
# Outline: (§2)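 Human Topo IIα, 1–2 units, with 250 ng supercoiled pRYG and 1 mM ATP in 5 mM Tris-HCl pH 7.5, 12.5 mM NaCl, 1 mM MgCl2, 0.5 mM DTT, 10 µg/mL albumin. Compound added in DMSO, 1% final. Incubated 37 °C for 30 min, stopped with SDS/EDTA, proteinase K digestion. 1% agarose in TBE without ethidium bromide, stained afterwards. Inhibition scored at 100, 60 and 30 µM.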
# [5] = molecular target: DNA topoisomerase 2-alpha (Homo sapiens) (UniProt P11388); assay: Inhibition of human DNA topoisomerase 2alpha-mediated relaxation of supercoiled pRYG plasmid DNA assessed as formation of linearized DNA at 100 uM after 30 mins by agarose gel electrophoresis relative to vehicle-treated control in presence of ethidium bromide
# Outline: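 Cleavage-complex assay set up as the Topo IIα relaxation reaction, but with 10 units of hTopoIIα added 1–3 min before 100 µM compound in 1% DMSO. Etoposide as positive control. Electrophoresis in TAE containing 0.5 µg/mL ethidium bromide to resolve the linearized intermediate.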
# HEL = assay: Antiproliferative activity against human HEL cells after 48 hrs by MTT assay; format: functional, cell-based
# Outline: (§3)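 Cells seeded at 10,000 per well; compound or vehicle (0.1% DMSO final) added 24 h after plating and left 48 h. MTT added at 0.5 mg/mL final for 3 h at 37 °C, formazan dissolved in SDS–HCl (20% SDS, 0.02 M HCl), absorbance at 570 nm. IC50 by non-linear regression; mean SD, n = 3.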
# SK-BR-3 = assay: Antiproliferative activity against human SKBR3 cells after 48 hrs by MTT assay; format: functional, cell-based; settings: SK-BR-3, 48 h; outline: as §3
# MCF7 = assay: Antiproliferative activity against human MCF7 cells after 48 hrs by MTT assay; format: functional, cell-based; settings: MCF7, 48 h; outline: as §3
# Saccharomyces cerevisiae [6] = assay: Growth inhibition of isogenic rad52-deficient Saccharomyces cerevisiae FM588 at 1 to 100 uM after 24 hrs by spectrophotometry; format: functional, organism-based
# [7] = molecular target: DNA topoisomerase 2-alpha (Homo sapiens) (UniProt P11388); assay: Inhibition of human DNA topoisomerase 2alpha-mediated DNA cleavage assessed as decrease in relaxation of supercoiled pRYG plasmid at 100 uM after 30 mins by agarose gel electrophoresis; outline: as §2
# [8] = molecular target: T1, DNA topoisomerase 1 (Homo sapiens) (UniProt P11387); assay: Inhibition of DNA topoisomerase 1 (unknown origin)-mediated relaxation of supercoiled pBSKS plasmid DNA assessed as formation of nicked form of DNA at 1 00 uM after 30 mins by agarose gel electrophoresis in presence of ethidium bromide
# T1 sequence (whole entry): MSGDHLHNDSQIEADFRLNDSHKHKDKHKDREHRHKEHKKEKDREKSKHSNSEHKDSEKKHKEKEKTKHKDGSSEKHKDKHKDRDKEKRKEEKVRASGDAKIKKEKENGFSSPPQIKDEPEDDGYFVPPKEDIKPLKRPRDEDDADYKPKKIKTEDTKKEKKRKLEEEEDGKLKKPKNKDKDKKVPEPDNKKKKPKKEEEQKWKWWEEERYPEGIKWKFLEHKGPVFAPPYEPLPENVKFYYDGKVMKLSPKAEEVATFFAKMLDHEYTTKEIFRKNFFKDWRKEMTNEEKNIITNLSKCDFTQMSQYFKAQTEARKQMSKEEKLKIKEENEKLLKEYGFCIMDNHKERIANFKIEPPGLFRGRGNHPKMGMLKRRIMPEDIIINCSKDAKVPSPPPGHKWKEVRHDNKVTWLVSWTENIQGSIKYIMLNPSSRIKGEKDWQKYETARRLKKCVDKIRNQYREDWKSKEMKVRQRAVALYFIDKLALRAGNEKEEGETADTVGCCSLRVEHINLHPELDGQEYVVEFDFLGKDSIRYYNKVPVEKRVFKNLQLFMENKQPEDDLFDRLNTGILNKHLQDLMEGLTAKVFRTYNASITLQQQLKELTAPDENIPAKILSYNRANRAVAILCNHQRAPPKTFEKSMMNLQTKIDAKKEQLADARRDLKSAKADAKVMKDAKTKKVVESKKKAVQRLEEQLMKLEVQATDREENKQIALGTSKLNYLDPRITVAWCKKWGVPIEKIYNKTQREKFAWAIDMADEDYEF
# [9] = molecular target: DNA topoisomerase 2-alpha (Homo sapiens) (UniProt P11388); assay: Inhibition of human DNA topoisomerase 2alpha-mediated DNA cleavage assessed as decrease in relaxation of supercoiled pRYG plasmid at 60 uM after 30 mins by agarose gel electrophoresis; outline: as §2
# [10] = molecular target: T1, DNA topoisomerase 1 (Homo sapiens); assay: Inhibition of DNA topoisomerase 1 (unknown origin)-mediated DNA cleavage assessed as decrease in relaxation of supercoiled pBSKS plasmid at 1 00 uM after 30 mins by agarose gel electrophoresis
# [11] = molecular target: T2, Type II restriction enzyme XhoI (Xanthomonas vasicola) (UniProt Q9KVZ7); assay: Inhibition of Xanthomonas vasicola Xho1 assessed as inhibition of endonucleolytic cleavage of pBSKS plasmid DNA at 100 uM by agarose gel electrophoresis
# T2 sequence (whole entry): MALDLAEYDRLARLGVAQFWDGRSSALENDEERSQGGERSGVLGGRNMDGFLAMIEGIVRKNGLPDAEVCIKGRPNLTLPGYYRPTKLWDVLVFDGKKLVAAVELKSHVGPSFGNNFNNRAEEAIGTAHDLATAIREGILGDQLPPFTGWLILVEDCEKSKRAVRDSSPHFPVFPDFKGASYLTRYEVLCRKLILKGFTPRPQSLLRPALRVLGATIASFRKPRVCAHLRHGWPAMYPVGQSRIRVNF
# Outline: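 XhoI digestion of pBSKS plasmid, which carries a single XhoI site, run like the Topo I reaction with compounds at 100 µM in 1% DMSO. Actinomycin D as intercalator control. Agarose gel separates supercoiled, nicked intermediate and linear product.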
# Chain of DNA topoisomerase 2-alpha (Homo sapiens) (P11388 whole entry): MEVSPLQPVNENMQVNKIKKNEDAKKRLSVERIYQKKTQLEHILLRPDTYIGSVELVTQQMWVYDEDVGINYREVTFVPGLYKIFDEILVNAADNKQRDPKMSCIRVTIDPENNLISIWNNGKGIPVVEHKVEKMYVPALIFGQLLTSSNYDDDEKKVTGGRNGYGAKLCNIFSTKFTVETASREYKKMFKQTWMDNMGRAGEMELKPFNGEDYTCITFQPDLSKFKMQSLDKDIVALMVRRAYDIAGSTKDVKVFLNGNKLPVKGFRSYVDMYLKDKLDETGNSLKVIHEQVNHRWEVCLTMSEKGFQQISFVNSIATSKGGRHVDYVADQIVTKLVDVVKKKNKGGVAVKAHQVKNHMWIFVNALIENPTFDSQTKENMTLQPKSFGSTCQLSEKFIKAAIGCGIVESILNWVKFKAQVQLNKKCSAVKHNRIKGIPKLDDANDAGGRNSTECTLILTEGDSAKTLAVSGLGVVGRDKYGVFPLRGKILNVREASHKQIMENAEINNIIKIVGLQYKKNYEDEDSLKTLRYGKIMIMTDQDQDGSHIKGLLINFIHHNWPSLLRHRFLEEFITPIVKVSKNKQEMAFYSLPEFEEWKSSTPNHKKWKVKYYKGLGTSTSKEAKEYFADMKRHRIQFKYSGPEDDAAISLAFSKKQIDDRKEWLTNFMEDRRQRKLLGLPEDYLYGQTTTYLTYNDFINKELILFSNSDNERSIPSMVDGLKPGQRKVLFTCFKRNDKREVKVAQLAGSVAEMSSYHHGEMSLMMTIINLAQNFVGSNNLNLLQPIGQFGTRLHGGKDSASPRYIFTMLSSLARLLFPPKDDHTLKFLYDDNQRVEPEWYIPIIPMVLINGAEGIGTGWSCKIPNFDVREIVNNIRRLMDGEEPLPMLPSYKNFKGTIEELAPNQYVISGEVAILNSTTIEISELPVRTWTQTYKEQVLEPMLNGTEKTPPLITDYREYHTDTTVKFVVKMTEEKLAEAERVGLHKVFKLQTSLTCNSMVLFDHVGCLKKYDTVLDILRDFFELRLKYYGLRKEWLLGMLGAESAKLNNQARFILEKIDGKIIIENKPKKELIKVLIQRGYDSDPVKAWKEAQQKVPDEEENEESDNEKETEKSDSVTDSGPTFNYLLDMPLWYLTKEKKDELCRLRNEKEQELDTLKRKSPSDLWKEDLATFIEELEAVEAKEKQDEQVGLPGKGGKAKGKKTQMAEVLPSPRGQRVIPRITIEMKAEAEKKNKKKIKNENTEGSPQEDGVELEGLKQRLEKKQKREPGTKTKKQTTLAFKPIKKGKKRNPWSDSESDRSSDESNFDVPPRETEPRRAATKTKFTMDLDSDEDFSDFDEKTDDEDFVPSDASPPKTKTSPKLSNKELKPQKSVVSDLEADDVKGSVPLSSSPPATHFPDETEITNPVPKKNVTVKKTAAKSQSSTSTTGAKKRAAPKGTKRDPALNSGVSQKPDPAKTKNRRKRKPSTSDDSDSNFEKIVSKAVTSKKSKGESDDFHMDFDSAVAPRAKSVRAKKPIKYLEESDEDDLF
inhibition [4],inhibition [5],IC50 (SK-BR-3) [µM],IC50 (MCF7) [µM],inhibition [7],inhibition [8],inhibition [9],inhibition [10],inhibition [11],Compound,Activity (Saccharomyces cerevisiae [1]),Activity (Saccharomyces cerevisiae [2]),growth inhibition (GI) (Saccharomyces cerevisiae [3]),IC50 (HEL) [µM],growth inhibition (GI) (Saccharomyces cerevisiae [6])
,,> 30,> 30,,,,,,COc1cccc(-c2ccc3cccc4c3c2C(=O)N(CCN(C)C)C4=O)c1,,,,,
,,27.6,> 30,,inactive,Active,Active,,COc1ccc(-c2ccc3c4c(cccc24)C(=O)N(CCN(C)C)C3=O)cc1,,,,,
,,> 30,> 30,inactive,inactive,,,,COc1ccccc1-c1ccc2c3c(cccc13)C(=O)N(CCN(C)C)C2=O,,,,,inactive
,,> 30,> 30,inactive,inactive,,,,COc1ccc(-c2ccc3cccc4c3c2C(=O)N(CCN(C)C)C4=O)cc1,,,,,inactive
,,> 30,> 30,Active,inactive,,Active,,COc1cccc(-c2ccc3c4c(cccc24)C(=O)N(CCN(C)C)C3=O)c1,,,,,
,,1.5,7.6,Active,inactive,,,,COc1ccc(-c2cc3c4c(cccc4c2)C(=O)N(CCN(C)C)C3=O)cc1,,,,,Active
,Active,0.3,0.5,,inactive,Active,Active,Active,COc1cccc(-c2cc3c4c(cccc4c2)C(=O)N(CCN(C)C)C3=O)c1,Active,Active,Active,2.7,

# Continued, molecule first:
Compound,inhibition [4],inhibition [5],IC50 (SK-BR-3) [µM],IC50 (MCF7) [µM],inhibition [7],inhibition [8],inhibition [9],inhibition [10],inhibition [11],Activity (Saccharomyces cerevisiae [1]),Activity (Saccharomyces cerevisiae [2]),growth inhibition (GI) (Saccharomyces cerevisiae [3]),IC50 (HEL) [µM],growth inhibition (GI) (Saccharomyces cerevisiae [6])
CN(C)CCN1C(=O)c2cccc3cc(-c4cccc([N+](=O)[O-])c4)cc(c23)C1=O,Active,Active,1.2,,,,,,,Active,Active,Active,0.6,
CN(C)CCN1C(=O)c2cccc3cc(-c4ccccc4)cc(c23)C1=O,Active,Active,0.8,,,,,,,Active,Active,Active,6,
CN(C)CCN1C(=O)c2cccc3cc(-c4cccc(O)c4)cc(c23)C1=O,,Active,4.4,,Active,,,,,,,,7,Active
COc1ccccc1-c1cc2c3c(cccc3c1)C(=O)N(CCN(C)C)C2=O,,,11.9,25.7,Active,inactive,,,,,,,,
CN(C)CCN1C(=O)c2cccc3cc(N)cc(c23)C1=O [AMONAFIDE],,Active,7.4,,,,Active,,,,,inactive,3.4,Active
CN(C)CCN1C(=O)c2cccc3cc(-c4cccc(C(F)(F)F)c4)cc(c23)C1=O,,Active,1.2,,,,Active,,,Active,Active,Active,1.6,
COc1ccccc1-c1ccc2cccc3c2c1C(=O)N(CCN(C)C)C3=O,,,24,24,inactive,inactive,,,,,,,,
CN(C)CCN1C(=O)c2cccc3cc(-c4cccc(N)c4)cc(c23)C1=O,,Active,14.2,,inactive,,,,,,,,13.5,Active
